# According to PMC10884431 (Heliyon, 2024):
# Experiments:
# [1] = tested on: macrophages; experiment: Nitric oxide; format: cell-based; details: positive control at 5 μM
# In short: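 NO production measured by absorbance at 540 nm on a microplate reader. The assay was run in triplicate and repeated in three independent experiments.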
# [2] = biological target: SARS-CoV-2 main protease (M^pro) (Severe acute respiratory syndrome coronavirus 2, UniProt P0DTD1); experiment: M^pro inhibition assay; format: biochemical; details: read-out: SARS-CoV-2 M^pro inhibition percentage, reference at 1 μM
# [3] = biological target: HIV-1 reverse transcriptase (Human immunodeficiency virus type 1 group M subtype B, UniProt P03366); experiment: HIV-1 reverse transcriptase inhibition assay; format: biochemical; details: positive control at 1 μM
# In short: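 Test compound in DMSO is added, then reverse transcriptase (25 nM solution), and the mix is held 30 min at room temperature. The reaction is stopped with EDTA, PicoGreen is added and endpoint fluorescence is read at 485/535 nm. % inhibition is taken against a DMSO control, minus an EDTA-pretreated blank. Nevirapine is the reference.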
# [4] = tested on: alpha-glucosidase; details: from the lichen Parmotrema dilatatum; cited from earlier work
structure (smiles),measurement,setting,value
Cc1ccc(S(=O)(=O)/C=C/C#N)cc1 [Bay 11–7082],% NO inhibition ±SD,[1],72.5 ± 3.9%
same,% Cell viability ±SD,[1]; NO assay,82.7 ± 5.3%
Cc1cccc(C)c1OCC(=O)N[C@@H](Cc1ccccc1)[C@@H](O)C[C@H](Cc1ccccc1)NC(=O)[C@H](C(C)C)N1CCCNC1=O [Lopinavir],inhibition at 1 µM,[2],47.7 ± 1.7%
Cc1ccnc2c1NC(=O)c1cccnc1N2C1CC1 [Nevirapine],HIV-1 reverse transcriptase inhibition percentage,[3],38.3 ± 2.5%
COC(=O)c1c(C)c(Cc2c(O)c(Oc3c(C=O)c(O)cc(C)c3C(=O)OC)c3c(c2O)C(=O)O[C@@H]3O)c(O)c(C=O)c1O [parmetherines A],Alpha-glucosidase inhibition (in words),[4],strong
COC(=O)c1c(C)c(Cc2c(O)c(Oc3c(C=O)c(O)cc(C)c3C(=O)OC)c3c(c2O)C(=O)O[C@@H]3OC)c(O)c(C=O)c1O [parmetherines B],Alpha-glucosidase inhibition (in words),[4],strong
